pIC50: −log10 of the molar value. Like-named read-outs stand apart in the source and are kept apart here.
Experiments:
[1] = type: in vivo, Sprague Dawley rats; settings: for accumulation factor: rats
In short: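 Male SD rats (n = 5/group) were 7 wk old for the single dose, 6 wk for 2 wks, and 4 wk for 4 or 8 wks. They received KRG in PBS, 2 g/kg/day PO. Tail-vein blood was drawn 0–96 h after the last dose and spun 13,700 x g for 15 min; plasma was stored at −80 °C. Rb1, Rd and compound K were measured by LC-MS/MS with berberine as internal standard. Non-compartmental analysis was used; Tmax is reported as median (range).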

[2] = Pharmacokinetic study 2: oral compound K, single or 4 wks, in rats; type: in vivo, Sprague Dawley rats; settings: AUC 4 wks / AUC single
In short: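 Male SD rats (n = 5/group; 7 wk old for single dosing, 4 wk for 4 wks) got test compound in PBS by oral gavage at 5 or 10 mg/kg/day, single dose or 4 wks. Tail-vein plasma was sampled 0–24 h and assayed by LC-MS/MS. One-compartment model; AUC by trapezoids; Tmax as median (range). Accumulation factor = AUC(0−t) repeated / AUC(0−t) single at the same dose.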

[3] = 80% T>IC50, 5 mg/kg, single oral, rats
prostaglandin E2 (PGE2) = settings: read-out: IC50 for PGE2; in vitro; ref Park et al.[47]; cited from earlier work
nitric oxide (NO) = settings: read-out: IC50 for NO; in vitro; ref Park et al.[47]; cited from earlier work
A549 = A549 lung cancer cell line; cited from earlier work
PC-9 cells = settings: PC-9 lung cancer cell line; cited from earlier work
[4] = rats, same dose level; cited from earlier work
[5] = humans; cited from earlier work
[6] = male, Sprague-Dawley, rat, plasma, po, 2 g/kg
[7] = KRG 2 g/kg oral, 2 wks vs single (AUC ratio)

CC(C)=CCC[C@](C)(O[C@@H]1O[C@H](CO)[C@@H](O)[C@H](O)[C@H]1O)[C@H]1CC[C@]2(C)[C@@H]1[C@H](O)C[C@@H]1[C@@]3(C)CC[C@H](O)C(C)(C)[C@@H]3CC[C@]12C [Compound K, compound K]
Cmax ([1]; rat plasma, KRG 2 g/kg oral, 4 wks): 2.9 ng/mL
Cmax ([1]; rat plasma, KRG 2 g/kg oral, 8 wks): 2.3 ng/mL
accumulation factor ([2]; compound K oral 5 mg/kg): 4
accumulation factor ([2]; compound K oral 10 mg/kg): 7
Calculated dosing interval ([3]; NO (IC50 12 µM)): ~7 h
Calculated dosing interval ([3]; PGE2 (IC50 4 µM)): ~18 h
pIC50 (prostaglandin E2 (PGE2)): 5.40
pIC50 (nitric oxide (NO)): 4.92
in vitro IC50, antitumor activity (A549): 16.11 µg/mL
in vitro IC50, antitumor activity (PC-9 cells): 14.46 µg/mL
oral bioavailability [4]: 4%
time of appearance in plasma after consuming ginseng lacking compound K [5]: 8 h

CC(C)=CCC[C@](C)(O[C@@H]1O[C@H](CO[C@@H]2O[C@H](CO)[C@@H](O)[C@H](O)[C@H]2O)[C@@H](O)[C@H](O)[C@H]1O)[C@H]1CC[C@]2(C)[C@@H]1[C@H](O)C[C@@H]1[C@@]3(C)CC[C@H](O[C@@H]4O[C@H](CO)[C@@H](O)[C@H](O)[C@H]4O[C@@H]4O[C@H](CO)[C@@H](O)[C@H](O)[C@H]4O)C(C)(C)[C@@H]3CC[C@]12C [Rb1, ginsenoside Rb1]
Cmax [1, 6]: 23.9 ng/mL
Cmax at 8 wks [1, 6]: 68.3 ng/mL
accumulation factor [1, 7]: approximately 3
time within which excreted in the urine [5]: ≤ 3 h

CC(C)=CCC[C@](C)(O[C@@H]1O[C@H](CO[C@@H]2O[C@@H](CO)[C@H](O)[C@H]2O)[C@@H](O)[C@H](O)[C@H]1O)[C@H]1CC[C@]2(C)[C@@H]1[C@H](O)C[C@@H]1[C@@]3(C)CC[C@H](O[C@@H]4O[C@H](CO)[C@@H](O)[C@H](O)[C@H]4O[C@@H]4O[C@H](CO)[C@@H](O)[C@H](O)[C@H]4O)C(C)(C)[C@@H]3CC[C@]12C [Rc, ginsenoside Rc]
time within which excreted in the urine [5]: ≤ 3 h

CC(C)=CCC[C@](C)(O[C@@H]1O[C@H](CO)[C@@H](O)[C@H](O)[C@H]1O)[C@H]1CC[C@]2(C)[C@@H]1[C@H](O)C[C@@H]1[C@@]3(C)CC[C@H](O[C@@H]4O[C@H](CO)[C@@H](O)[C@H](O)[C@H]4O[C@@H]4O[C@H](CO)[C@@H](O)[C@H](O)[C@H]4O)C(C)(C)[C@@H]3CC[C@]12C [Rd, ginsenoside Rd]
Cmax [1, 6]: 8.5 ng/mL
accumulation factor [1, 7]: 2.2
accumulation factor ([1]; KRG 2 g/kg oral, 8 wks vs single (AUC ratio)): 5
time within which excreted in the urine [5]: ≤ 3 h

CC(C)=CCC[C@](C)(O[C@@H]1O[C@H](CO)[C@@H](O)[C@H](O)[C@H]1O)[C@H]1CC[C@]2(C)[C@@H]1[C@H](O)C[C@@H]1[C@@]3(C)CC[C@H](O)C(C)(C)[C@@H]3[C@@H](O[C@@H]3O[C@H](CO)[C@@H](O)[C@H](O)[C@H]3O)C[C@]12C [Rg1, ginsenoside Rg1]
time within which excreted in the urine [5]: ≤ 3 h

— PMC12316956 (Scientific Reports, 2025)
